Experimental data as given in ChEMBL document CHEMBL1122046, “Quaternary heterocyclylamino beta-lactams: a generic alternative to the classical acylamino side chain” (1982).
Values after ≈ are worked out from the molar mass of the structure shown.

How the values were obtained:
Type in all cases: functional
Pseudomonas aeruginosa = assay: Minimum inhibitory concentration against aerobic organism Pseudomonas aeruginosa strain 2835
Procedure, shortened: (§1)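 Agar-dilution MIC in µg/mL against aerobic bacterial strains on tryptocase soy agar, with inoculum applied as spots. Most series used 10^5 cfu per spot, and a later series used 10^4 cfu per spot. In some tables, footnoted strains were instead tested on Mueller-Hinton or nutrient agar. β-Lactamase-producing strains are flagged.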

Streptococcus pyogenes = assay: Minimum inhibitory concentration against aerobic organism Streptococcus pyogenes strain 3124; procedure, shortened: as §1
Serratia marcescens = assay: Minimum inhibitory concentration against aerobic organism Serratia marcescens strain 2852; procedure, shortened: as §1
Klebsiella aerogenes [1] = assay: Minimum inhibitory concentration against aerobic organism Enterobacter aerogenes strain 2906; procedure, shortened: as §1
Shigella = assay: Minimum inhibitory concentration against aerobic organism Shigella species strain 2880; procedure, shortened: as §1
Staphylococcus aureus [2] = assay: Minimum inhibitory concentration against aerobic organism Staphylococcus aureus strain 2868; conditions: Staphylococcus aureus; read-out: MIC; procedure, shortened: as §1
[3] = Minimum inhibitory concentration against aerobic organism Salmonella schottmuelleri strain 2837; procedure, shortened: as §1
Enterobacter cloacae = assay: Minimum inhibitory concentration against aerobic organism Enterobacter cloacae strain 2646; procedure, shortened: as §1
Escherichia coli = assay: MIC against aerobic organism Escherichia coli strain 2891; procedure, shortened: as §1
Klebsiella pneumoniae [4] = assay: Minimum inhibitory concentration against aerobic organism Klebsiella pneumoniae strain 2882; procedure, shortened: as §1
Enterococcus faecalis = assay: Minimum inhibitory concentration against aerobic organism Streptococcus faecalis strain 2864; procedure, shortened: as §1
Proteus vulgaris = assay: Minimum inhibitory concentration against aerobic organism Proteus vulgaris strain 2829; procedure, shortened: as §1
Proteus mirabilis = assay: Minimum inhibitory concentration against aerobic organism Proteus mirabilis strain 2830; procedure, shortened: as §1
Morganella morganii = assay: Minimum inhibitory concentration against aerobic organism Morganella morganii strain 2833; procedure, shortened: as §1
Salmonella = assay: Minimum inhibitory concentration against aerobic organism Salmonella strain 3860; procedure, shortened: as §1
Klebsiella pneumoniae [5] = assay: Minimum inhibitory concentration against aerobic organism Klebsiella pneumoniae strain 4005; procedure, shortened: as §1
Staphylococcus aureus [6] = assay: Minimum inhibitory concentration against aerobic organism Staphylococcus aureus strain 2865; procedure, shortened: as §1
Klebsiella aerogenes [7] = assay: Minimum inhibitory concentration against aerobic organism Enterobacter aerogenes strain 2828; procedure, shortened: as §1
[8] = Streptococcus pyogenes, read-out: MIC
[9] = Serratia marcescens, read-out: MIC
[10] = Klebsiella aerogenes, read-out: MIC
[11] = Enterobacter cloacae, read-out: MIC
[12] = Escherichia coli, read-out: MIC
[13] = Klebsiella pneumoniae, read-out: MIC
[14] = Proteus vulgaris, read-out: MIC
[15] = Proteus mirabilis, read-out: MIC
[16] = Morganella morganii, read-out: MIC

Row | Compound | MIC (Pseudomonas aeruginosa) [µg/mL] | MIC (Streptococcus pyogenes; [8]) [µg/mL] | MIC (Serratia marcescens; [9]) [µg/mL] | MIC (Klebsiella aerogenes [1]; [10]) [µg/mL] | MIC (Shigella; Shigella, read-out: MIC) [µg/mL] | MIC (Staphylococcus aureus [2]) [µg/mL] | MIC ([3]; Salmonella, read-out: MIC) [µg/mL] | MIC (Enterobacter cloacae; [11]) [µg/mL] | MIC (Escherichia coli; [12]) [µg/mL] | MIC (Klebsiella pneumoniae [4]; [13]) [µg/mL] | MIC (Enterococcus faecalis) [µg/mL] | MIC (Proteus vulgaris; [14]) [µg/mL] | MIC (Proteus mirabilis; [15]) [µg/mL] | MIC (Morganella morganii; [16]) [µg/mL] | MIC (Salmonella) [µg/mL] | MIC (Klebsiella pneumoniae [5]) [µg/mL] | MIC (Staphylococcus aureus [6]) [µg/mL] | MIC (Klebsiella aerogenes [7]) [µg/mL] | other results
1 | Cn1nnnc1SCC1=C(C(=O)[O-])N2C(=O)[C@@H](Nc3cc[n+](Cc4ccc(C#N)cc4)cc3)[C@H]2SC1 | > 128 | 0.125 (≈ 0.24 µM) | 128 (≈ 246 µM) | 8 (≈ 15.4 µM) | < 0.06 | 32 (≈ 61.5 µM) | 0.125 (≈ 0.24 µM) | 8 (≈ 15.4 µM) | 0.25 (≈ 0.48 µM) | 1 (≈ 1.92 µM) | > 128 | 16 (≈ 30.7 µM) | 128 (≈ 246 µM) | 128 (≈ 246 µM) | – | – | – | – | –
2 | Cn1nnnc1SCC1=C(C(=O)[O-])N2C(=O)[C@@H](Nc3cc[n+](COCC(F)(F)F)cc3)[C@H]2SC1 | > 128 | < 0.06 | 128 (≈ 247 µM) | 4 (≈ 7.73 µM) | < 0.06 | 4 (≈ 7.73 µM) | < 0.06 | < 0.06 | < 0.06 | 1 (≈ 1.93 µM) | > 128 | 4 (≈ 7.73 µM) | > 128 | > 128 | – | – | – | – | –
3 | O=C(Cc1cccs1)N[C@@H]1C(=O)N2C(C(=O)[O-])=C(C[n+]3ccccc3)CS[C@H]12 [CEPHALORIDINE] | > 128 | – | – | – | – | 4 (≈ 9.63 µM) | – | > 128 | > 128 | – | 64 (≈ 154 µM) | > 128 | 16 (≈ 38.5 µM) | > 128 | 0.5 (≈ 1.2 µM) | 0.25 (≈ 0.602 µM) | 0.25 (≈ 0.602 µM) | 8 (≈ 19.3 µM) | –
4 | Cn1nnnc1SCC1=C(C(=O)[O-])N2C(=O)C(Nc3ccc(Cl)c[n+]3C)C2SC1 (centres undefined) | > 128 | 32 (≈ 70.5 µM) | > 128 | > 128 | 8 (≈ 17.6 µM) | > 128 | 4 (≈ 8.81 µM) | > 128 | 2 (≈ 4.41 µM) | 64 (≈ 141 µM) | > 128 | 1 (≈ 2.2 µM) | > 128 | > 128 | – | – | – | – | –
5 | COC[n+]1ccc(N[C@@H]2C(=O)N3C(C(=O)[O-])=C(CSc4nnnn4C)CS[C@H]23)cc1 | > 128 | 0.125 (≈ 0.278 µM) | > 128 | 64 (≈ 142 µM) | 0.5 (≈ 1.11 µM) | 16 (≈ 35.6 µM) | 1 (≈ 2.22 µM) | 32 (≈ 71.2 µM) | 0.125 (≈ 0.278 µM) | 1 (≈ 2.22 µM) | > 128 | < 0.06 | 64 (≈ 142 µM) | > 128 | – | – | – | – | –
6 | CC1=C(C(=O)[O-])N2C(=O)[C@@H](Nc3cc[n+](Cc4ccccc4)cc3)[C@H]2SC1 | > 128 | 0.06 (≈ 0.157 µM) | > 128 | 128 (≈ 336 µM) | 2 (≈ 5.24 µM) | 64 (≈ 168 µM) | 0.5 (≈ 1.31 µM) | 64 (≈ 168 µM) | 4 (≈ 10.5 µM) | 32 (≈ 83.9 µM) | 128 (≈ 336 µM) | > 128 | > 128 | > 128 | – | – | – | – | –
7 | Cn1nnnc1SCC1=C(C(=O)[O-])N2C(=O)[C@@H](Nc3cc[n+](C)cc3)[C@H]2SC1 (stereo in doubt; 15b) | > 128 | – | – | – | – | > 128 | – | – | – | – | > 128 | – | – | – | – | – | – | – | MIC (Streptococcus pyogenes): 32 µg/mL (≈ 76.3 µM); MIC (Serratia marcescens): 64 µg/mL (≈ 153 µM); MIC (Klebsiella aerogenes [1]): 16 µg/mL (≈ 38.1 µM); MIC (Shigella): >128 µg/mL; MIC [3]: >128 µg/mL; MIC (Enterobacter cloacae): >128 µg/mL; MIC (Escherichia coli): >128 µg/mL; MIC (Klebsiella pneumoniae [4]): 64 µg/mL (≈ 153 µM); MIC (Proteus vulgaris): 4 µg/mL (≈ 9.54 µM); MIC (Proteus mirabilis): >128 µg/mL; MIC (Morganella morganii): >128 µg/mL
8 | Cn1nnnc1SCC1=C(C(=O)[O-])N2C(=O)[C@@H](Nc3cc[n+](COCC(Cl)(Cl)Cl)cc3C(=O)[O-])[C@H]2SC1.[Na+] | > 128 | – | – | – | – | > 128 | – | > 128 | 64 | – | > 128 | > 128 | > 128 | > 128 | > 128 | > 128 | > 128 | > 128 | –
9 | O=C([O-])CSc1nnc(SCC2=C(C(=O)[O-])N3C(=O)[C@@H](Nc4cc[n+](Cc5ccccc5)cc4)[C@H]3SC2)s1.[Na+] | 128 | – | – | – | – | 4 | – | 0.05 | < 0.125 | – | > 128 | < 0.125 | 64 | 16 | 0.25 | 1 | 1 | 0.5 | –
10 | Cn1nnnc1SCC1=C(C(=O)[O-])N2C(=O)[C@@H](Nc3cc[n+](CCc4ccccc4)cc3)[C@H]2SC1 | > 128 | < 0.5 | > 128 | 64 (≈ 126 µM) | < 0.5 | 4 (≈ 7.85 µM) | 1 (≈ 1.96 µM) | 8 (≈ 15.7 µM) | 4 (≈ 7.85 µM) | 1 (≈ 1.96 µM) | > 128 | > 128 | > 128 | > 128 | – | – | – | – | –
